According to ChEMBL document CHEMBL5352453, “Hit-to-lead optimization of a 2-aminobenzimidazole series as new candidates for chagas disease” (Eur J Med Chem, 2023):

What was measured:
[1] = Metabolic stability in CD1 mouse liver microsomes assessed as intrinsic clearance measured upto 60 mins by LC-MS/MS analysis; assay type: ADME; settings: read-out: CLH
Outline: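 CD1 mouse liver microsomes at 0.25 mg/mL, compound at 0.5 µM, pH 7.4, 37 °C, started with NADPH. Sampled at 0, 5, 10, 20, 30 and 60 min and quenched with acetonitrile:methanol containing tolbutamide. Measured by LC-MS/MS; CLint (k × 1000/0.25, µL/min/mg) derived by non-linear regression of % remaining over time.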

Trypanosoma cruzi = assay: Antitrypanosomal activity against Trypanosoma cruzi Tulahuen CL2 amastigotes expressing beta galactosidase infected in human MRC5 cells assessed as reduction in parasite burden using chlorophenol red beta-D-galactopyranoside as substrate and measured after 7 days by spectrophotometric analysis; assay type: functional, organism-based; settings: Tulahuen CL2, MRC5, 168 h
Outline: (§1)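 T. cruzi Tulahuen CL2 β-galactosidase strain grown in MRC-5 cells (MEM, 5% heat-inactivated FCS, 37 °C, 5% CO2). MRC-5 cells (4 x 10^3/well) plus parasites (4 x 10^4/well) exposed 7 days to 4-fold dilutions from 64 µM down; final DMSO <1%. CPRG with Nonidet added, absorbance at 540 nm after 4 h. IC50 calculated against untreated-infected (100%) and non-infected (0%) controls. SI = MRC-5 CC50/IC50.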

[2] = Selectivity index, ratio of CC50 for cytotoxicity against human MRC5 cells to EC50 for Trypanosoma cruzi Tulahuen CL2 amastigotes expressing beta galactosidase infected in human MRC5 cells; assay type: toxicity, cell-based; settings: read-out: Selectivity Index; outline: as §1

Row | microsomal CLint [1] | Structure (SMILES) | IC50 (Trypanosoma cruzi) | selectivity ratio [2]
1 | 23 µL/min/mg | CC(=O)N1CCC(n2c(NC(=O)c3ccnn3C)nc3ccc(C#N)cc32)CC1 | 64 µM | 1
2 | 23 µL/min/mg | Cn1nccc1C(=O)Nc1nc2cc(CN3CCOCC3)ccc2n1CC(F)(F)F | 8.3 µM | 5
3 |  | Cn1nccc1C(=O)Nc1nc2cc(CO)ccc2n1CC(F)(F)F | 64 µM | 1
4 | 37 µL/min/mg | Cn1nccc1C(=O)Nc1nc2cc(C(F)(F)F)cnc2n1CC(C)(C)C | 0.57 µM | 7
5 |  | CCCn1c(NCc2ccc(F)cc2)nc2cc(F)ccc21 | 25 µM | 
6 | 595 µL/min/mg | Cc1nc(C)c(C(=O)Nc2nc3ccc(C#N)cc3n2CC(F)(F)F)s1 | 0.54 µM | 14
7 |  | CN(C)c1ccc(C(=O)Nc2nc3ccc(C#N)cc3n2CC(F)(F)F)cn1 | 8.6 µM | > 7
8 | 77 µL/min/mg | Cn1nc(C(=O)Nc2nc3ccc(C#N)cc3n2CC(F)(F)F)cc1C(F)(F)F | 64 µM | 1
9 |  | CCCn1c(NC(=O)Cc2ccc(F)cc2)nc2ccc(C(=O)O)cc21 | > 64 µM | 1
10 | 285 µL/min/mg | CCCn1c(NC(=O)c2cccc(C(F)(F)F)n2)nc2cccnc21 | 2.4 µM | > 27
11 | 446 µL/min/mg | CCCn1c(NC(=O)c2cccnc2)nc2cc(F)c(F)cc21 | 2.1 µM | > 30
12 |  | O=C(Cc1ccc(Cl)cc1)Nc1nc2ccccc2[nH]1 | > 64 µM | 
13 |  | CC(C)(C)Cn1c(NC(=O)c2ccc(C(F)(F)F)nc2)nc2ccc(C#N)cc21 | 52 µM | > 1
14 | 25 µL/min/mg | Cc1nnn(CC(=O)Nc2nc3ccc(C#N)cc3n2CC(F)(F)F)n1 | 11 µM | > 6
15 |  | Cn1cc(C(=O)Nc2nc3ccc(C#N)cc3n2CC(F)(F)F)cn1 | 64 µM | 1
16 | 52.7 µL/min/mg | Cn1nccc1C(=O)Nc1nc2cc(-c3ncco3)ccc2n1CC(F)(F)F | 38 µM | 1
17 | 73 µL/min/mg | Cn1ccc(C(=O)Nc2nc3ccc(C#N)cc3n2CC(F)(F)F)n1 | 64 µM | 1
18 | 128 µL/min/mg | CCCn1c(NC(=O)Cc2ccc(F)cc2)nc2ccc(C(=O)NCOC)cc21 | 8.3 µM | 7
19 | 200 µL/min/mg | CCCn1c(NC(=O)c2cccnc2)nc2ccc(C#N)cc21 | 18 µM | > 4
20 | 44 µL/min/mg | Cn1nccc1C(=O)Nc1nc2cc(F)cnc2n1CC(F)(F)F | 0.84 µM | 3
21 | 113 µL/min/mg | O=C(Nc1nc2cc(F)cnc2n1CC(F)(F)F)c1ccc(C(F)(F)F)nc1 | 0.15 µM | 6
22 |  | Cc1ccc(C(=O)Nc2nc3ccc(C#N)cc3n2CC(F)(F)F)cn1 | 64 µM | 1
23 | 236 µL/min/mg | N#Cc1ccc2nc(NC(=O)c3ccccn3)n(CC(F)(F)F)c2c1 | 9.3 µM | > 7
24 |  | Cn1nncc1C(=O)Nc1nc2ccc(C#N)cc2n1CC(F)(F)F | 24 µM | > 3

Row | microsomal CLint [1] | Structure (SMILES) | IC50 (Trypanosoma cruzi) | selectivity ratio [2]
25 |  | CCCn1c(NC(=O)Cc2cc(F)ccc2F)nc2ccccc21 | 2.2 µM | 
26 | 1510 µL/min/mg | CCCn1c(NC(=O)Cc2ccc(Cl)cc2)nc2cc(F)ccc21 | 0.92 µM | > 70
27 | 141 µL/min/mg | Cc1nn[nH]c1C(=O)Nc1nc2ccc(C#N)cc2n1CC(F)(F)F | 64 µM | 1
28 | 23 µL/min/mg | Cn1nccc1C(=O)Nc1nc2cc(CN3CCCC3)ccc2n1CC(F)(F)F | 8.1 µM | 2
29 |  | CCCn1c(NC(=O)c2ccc(F)cc2)nc2ccc(F)cc21 | > 64 µM | 
30 | 26 µL/min/mg | O=C(Nc1nc2cc(F)ccc2n1C1CCOCC1)c1cccnc1 | 8.5 µM | 5
31 |  | CCCn1c(NS(=O)(=O)c2ccc(Br)cc2)nc2ccccc21 | > 64 µM | 
32 |  | N#Cc1ccc2nc(NC(=O)c3ccnc(C(F)(F)F)c3)n(CCF)c2c1 | 49 µM | 1
33 | 70 µL/min/mg | N#Cc1ccc2nc(NC(=O)c3cc(C(F)(F)F)n[nH]3)n(CC(F)F)c2c1 | 0.49 µM | 11
34 | 23 µL/min/mg | CCCn1c(NC(=O)Cc2ccc(F)cc2)nc2ccc(C(=O)N3CCOCC3)cc21 | 35 µM | > 2
35 | 383 µL/min/mg | Cn1nccc1C(=O)Nc1nc2ccc(C#N)cc2n1CC(F)F | 2.4 µM | 5
36 |  | O=C(Nc1nc2cncnc2n1CC(F)(F)F)c1ccnc(C(F)(F)F)c1 | 1.1 µM | 5
37 | 170 µL/min/mg | COc1ccc(C(=O)Nc2nc3ccc(C#N)cc3n2CC(F)(F)F)cn1 | 2.3 µM | > 28
38 | 119 µL/min/mg | Cn1nccc1C(=O)Nc1nc2cccnc2n1CC(F)(F)F | 3.9 µM | 2
39 | 467 µL/min/mg | CCCn1c(NC(=O)c2cccc(C(F)(F)F)n2)nc2ccc(F)cc21 | 2.3 µM | > 28
40 | 98 µL/min/mg | O=C(Nc1nc2ccc(F)cc2n1CC(F)(F)F)c1cccnc1 | 4.2 µM | 13
41 | 1590 µL/min/mg | CCCn1c(NC(=O)Cc2ccc(Cl)cc2)nc2ccc(F)cc21 | 0.56 µM | 102
42 | 283 µL/min/mg | CCCn1c(NC(=O)Cc2ccc(Cl)cc2)nc2cc(C(F)(F)F)ccc21 | 0.74 µM | 15
43 | 1250 µL/min/mg | CCCn1c(NC(=O)Cc2ccc(F)cc2)nc2ccc(C(=O)OC)cc21 | 0.53 µM | 35
44 | 222 µL/min/mg | Cn1nccc1C(=O)Nc1nc2cccnc2n1CC(C)(C)C | 2.2 µM | 20
45 | 36 µL/min/mg | N#Cc1ccc2nc(NC(=O)Cn3cccn3)n(CC(F)(F)F)c2c1 | 6.6 µM | 9
46 | 86 µL/min/mg | O=C(Nc1nc2ccc(F)cc2n1CC(F)(F)F)c1ccc(C(F)(F)F)nc1 | 42 µM | > 2
47 | 39 µL/min/mg | Cn1nc(C(F)(F)F)cc1C(=O)Nc1nc2ccc(C#N)cc2n1CCF | 2.1 µM | 11
48 | 66 µL/min/mg | CCCn1c(NC(=O)Cc2ccc(F)cc2)nc2ccc(C(=O)NC)cc21 | 34 µM | 1

Row | microsomal CLint [1] | Structure (SMILES) | IC50 (Trypanosoma cruzi) | selectivity ratio [2]
49 | 399 µL/min/mg | CCCn1c(NC(=O)Cc2ccc(F)cc2)nc2cc(F)c(F)cc21 | 0.53 µM | > 121
50 |  | Cc1cc(C(=O)Nc2nc3ccc(C#N)cc3n2CC(F)(F)F)[nH]n1 | 36 µM | 1
51 | 160 µL/min/mg | O=C(Nc1nc2ccc(F)cc2n1C1CC1)c1cccnc1 | 34 µM | > 2
52 |  | N#Cc1ccc2nc(NC(=O)c3ccnc(C(F)(F)F)c3)n(CC(F)F)c2c1 | 0.51 µM | 24
53 |  | N#Cc1ccc2nc(NC(=O)c3ccnn3C3CC3)n(CC(F)(F)F)c2c1 | 0.99 µM | 3
54 |  | Cn1ncc(C(=O)Nc2nc3ccc(C#N)cc3n2CC(F)(F)F)n1 | 64 µM | 1
55 |  | CCCn1ccnc1NC(=O)Cc1ccc(F)cc1 | 35 µM | 
56 |  | N#Cc1ccc2nc(NC(=O)c3cc(C(F)(F)F)nn3CC(=O)O)n(CC(F)(F)F)c2c1 | 64 µM | 1
57 |  | O=C(Nc1nc2cncnc2n1CC(F)(F)F)c1ccc(C(F)(F)F)nc1 | 0.51 µM | 6
58 | 1350 µL/min/mg | N#Cc1ccc2nc(NC(=O)c3ccc(C(F)(F)F)nc3)n(C3CC3)c2c1 | > 64 µM | 
59 |  | O=C(Nc1nc2cncnc2n1CC(F)(F)F)c1cc(C(F)(F)F)n[nH]1 | 7.5 µM | 4
60 |  | CCCn1c(CCNC(=O)Cc2ccc(Cl)cc2)nc2ccccc21 | 33 µM | 
61 |  | Cn1nc(C(F)(F)F)cc1C(=O)Nc1nc2cncnc2n1CC(F)(F)F | 0.59 µM | 7
62 |  | CCCn1c(NC(=O)Cc2ccc(F)cc2)nc2ccc(C(=O)N3CCCC3)cc21 | 8.5 µM | > 8
63 |  | CCCn1c(NC(=O)Cc2ccc(F)cc2)nc2ccccc21 | 2.1 µM | 
64 |  | COCCn1c(NC(=O)c2ccc(C(F)(F)F)nc2)nc2ccc(C#N)cc21 | 64 µM | 1
65 |  | Cn1nccc1C(=O)Nc1nc2cc(S(C)(=O)=O)ccc2n1CC(F)(F)F | 2.2 µM | 6
66 |  | O=C(Nc1nc2cc(F)ccc2n1C1CCNCC1)c1cccnc1 | 9.2 µM | 3
67 |  | O=C(Cc1ccc(Cl)cc1)Nc1nc2ccccc2s1 | > 64 µM | 
68 |  | CCCn1c(NC(=O)Nc2ccc(Cl)cc2)nc2ccccc21 | > 64 µM | 
69 |  | CCCn1c(NC(=O)c2ccc(C(F)(F)F)nc2)nc2cccnc21 | 3.2 µM | 15
70 | 3090 µL/min/mg | CCCn1c(NC(=O)Cc2ccc(Cl)cc2)nc2ccccc21 | 1.89 µM | 
71 |  | N#Cc1ccc2nc(NC(=O)c3cnc(C(F)(F)F)nc3)n(CC(F)(F)F)c2c1 | 0.24 µM | 8
